Assay results from the EternaBench riboswitch data.

Tested on: MS2 coat protein
Assay: apparent Kd, MS2 coat protein; higher = weaker binding; RNA-MaP array; FMN 200 µM where present
Summary of the method: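 Designs were transcribed by stalled E. coli RNA polymerase on Illumina sequencing-chip clusters. They were titrated with SNAP-549-labelled MS2 coat protein from 0.7 or 1.5 nM, doubling to 3 µM, without and then with constant ligand. Buffer: 100 mM Tris-HCl pH 7.5, 80 mM KCl, 4 mM MgCl2, BSA, DTT, yeast tRNA, Tween-20. Green signal was normalised to red-channel RNA signal and control-cluster median Fmax. Apparent Kd is the median of filtered per-cluster binding-curve fits.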

[1] = designed as: OFF switch for flavin mononucleotide, no ligand
[2] = ligand present: flavin mononucleotide, designed as: OFF switch for flavin mononucleotide
[3] = designed as: ON switch for flavin mononucleotide, no ligand
[4] = ligand present: flavin mononucleotide, designed as: ON switch for flavin mononucleotide

Row | Sequence | apparent Kd [1] [nM] | apparent Kd [2] [nM] | apparent Kd [3] [nM] | apparent Kd [4] [nM]
1 | UUUAUACAUGAGGAUCACCCAUGUGAGGAUAUGCUUUAUUAUUAUUAUUAUUAUUAUUGCAGAAGGUACGUUAU | 35.7 | 36.1 |  | 
2 | AUCUUGAGAGGAUAUACAUGAGGAUCACCCAUGUUGCUAACACCAUGCGGUCAUUUGCGUAGAAGGCUCAUCCG | 26.2 | 104 |  | 
3 | UAAUAAUAAUAAUAAUGGACUGAUACAUGAGGAUCACCCAUGUAGGAUAUGCAGUGGAAUACACUGCAGAAGGACAUACAGUCC | 16.6 | 17.2 |  | 
4 | GGUACUCAAAGAGUACCAAUACGAACAUGAGGAUCACCCAUGUAGGAUAUUCUACUCAAAGAGUAGCAGAAGGACAUGUGCCUA | 10.8 | 13.1 |  | 
5 | CAUGAGGUAGGAUAUACGAUAAUAUAGGGUAGAUAUAUAACACAUGAGGAUCACCCAUGUAGAAGGACCAGUAG | 31.2 | 57.2 |  | 
6 | AGCGCGGUCCACUUGGACGCCUACGAGGAUAUCCUGUCACAUGAGGAUCACCCAUGUAGGCACAUGGAGAAGGCGUAGAAAUCA |  |  | 60.9 | 7.22
7 | AAUAACAGAGGAUAUACUAUUUUAUGUAUUUAUUAUUUUGAACAUGAGGAUCACCCAUGUAGAAGGCUGAAUGA | 26.4 | 22 |  | 
8 | AUUUCAGUCAGAGGAUAUUGUUUAUCUCUAUUGCAAGAAGGCUGAUCUUACUACCCACUUAUGAAACAUGAGGAUCACCCAUGU |  |  | 20.8 | 16.8
9 | CCAUCAGCGAACGAUACGGUUGGACAUGAGGAUCACCCAUGUAGAAGGACAGGAGAAUAACGGCUGUAGGAUAUACAUUUAGUG | 40.7 | 33.9 |  | 
10 | GAAAAACAUGAGGAUCACCCAUGUGAGAAUAUGGGAGGAUAUACGAGGACGAGAGUCAAGGUAGAAGGCCUAAAAG |  |  | 96.3 | 15.2
11 | AACUAGCUAGGAUAUACAUGAGGAUCACCCAUGUAAAAAAAAAAAAAAAAAUUUUUAUGUAGAAGGAGCUAGUA | 34 | 41.2 |  | 
12 | AAAAAGUCAGGAUAUACGAAAAAAAAAAAAAAAAAAAAAAAGUAGAAGGGACAUGAGGAUCACCCAUGUAAAAA | 78.2 | 58.8 |  | 
13 | GACAUUGGCAAGAAGGCAAACAUGAGGAUCACCCAUGUUCUGCAUGUAUAUUGAGGAUAUUGCCAAUGUAUGUGGAUCACCCAA | 6.36 | 23.3 |  | 
14 | CGCUGUCACGCAGGAUAUGCAUUGGAUUCCAAUGCAGAAGGGCGAUUACAUGAGGAUCACCCAUGUGUCGACAGUGAAGAAGAG |  |  | 599 | 44
15 | GGCUAGGACAGAGGAUAUACGUGCUAGAGAUACUAGCAAAAUUUCCUCACAUGAGGAUCACCCAUGUAGAAGGCUGUCCUAUCG | 18.4 | 458 |  | 
16 | GAUGGACAUGAGGAUCACCCAUGUAAGGAUAUUGAUUGUGGCUAUAAAUGGUUACGGUCGAGAAGGUACUCGUC | 82.2 | 78.8 |  | 
17 | GAUGAGGUAGGAUAUACGAUAAUAUAGGGUAGAUAUAUAACACAUGAGGAUCACCCAUGUAGAAGGACCAGUAC | 38.6 | 61.1 |  | 
18 | UUGAUAAGGAGAGGAUAUGGACAUGAGGAUCACCCAUGUACAUGGGAAUAUAUACUGAAUUUUUACUAGAAGGCUUACAUAUUU | 14.7 | 13 |  | 
19 | CAGCGAUAGCUGAAUGGUACAUGGGAGGAUAUGGGUUGACAUGAGGAUCACCCAUGUAAAUAAUACUAGAAGGCCCAUGUACCU |  |  | 191 | 9.38

Row | Sequence | apparent Kd [1] [nM] | apparent Kd [2] [nM] | apparent Kd [3] [nM] | apparent Kd [4] [nM]
20 | ACUGCUCGAGGAUAUACAUGAGGAUCACCCAUGUAACCCAGAAGCACGGCCUCAGGAUGUAGAAGGCGACGCAA | 13.1 | 13.2 |  | 
21 | AUCAUGUCAGGAUAUGUGACAUGGAUCUUCGGAUCAAGAUCACAGAAGGGACAUGAGGAUCACCCAUGUCGAUC | 98.8 | 53.4 |  | 
22 | UAUAUACAUGAGGAUCACCCAUGUAAGGAUAUGCUUUAUUAUUAUUAUUAUUAUUAUUGCAGAAGGUACAAUAU | 32 | 29.8 |  | 
23 | UUAUACAUGAGGAUCUCCCAUGACAUGAGGAUCACCCAUGUGCAGGAUAUACGUGAUAUAAUAUAGUAGAAGGGCAGACUAUAU | 119 | 130 |  | 
24 | CAGGUAGACUGAGGAUAUACAAAGACCUAGUUUAUCUAGGUCAACAUCACAUGAGGAUCACCCAUGUAGAAGGCAGUCUGCCUG | 15.4 | 24.7 |  | 
25 | GUGAGUGGUCAGGAUAUGCUGUACAAAAGUACAGCAGAAGGGACUACAUGAGGAUCACCCAUGUUUACUUCAUG | 268 | 311 |  | 
26 | CGGUCGAAGUAAGGAUAUCGACUGGAUAACAGUCGAGAAGGUACAUGAGGAUCACCCAUGUAAUCCUAUAAUAAAUAACGACCG | 12.1 | 15.5 |  | 
27 | AAAGAGACAGGAUAUACAUGGGUGAUAAAAAUCAUGUAAAAACAUGAGGAUCACCCAUGUAGAAGGGUCUCAAA | 26.9 | 22.8 |  | 
28 | GGUGCGUUUGUGAGGAUAUGCUGGUCCUUGGUUCUGCAGAAGGCACAUGAGGAUCACCCAUGUGGUGUCGUACC | 77 | 162 |  | 
29 | UUAAUUUAGUGAUAUUAUGACAUUAGAAGGCUGUACAUGUUGAUACAUGAGGAUCACCCAUGUAUAGAGGAUAUAGACAAUUUU | 39.8 | 93.8 |  | 
30 | UUUCGGCAUGUAGGAUAUGGGUCCGAUUAGGAUUUAGAAGGACAUGAGGAUCACCCAUGUGCAUUUAAUUGGUCAUUACCUUUU | 62.9 | 74 |  | 
31 | GAUAUGUUAGGAUAUCGGAAAACGGCCCACUGGCACGGAAGCGAGAAGGGACAUGAGGAUCACCCAUGUGAAAG | 48.1 | 31.4 |  | 
32 | CAUUUUGCCGAGGAUAUGGAGGAUGACACUCUACCAGAAGGUGGCACAUGAGGAUCACCCAUGUGGAGUUCGCG | 79.3 | 92.7 |  | 
33 | AUCAGUUCGUCAGGAUAUACGUCACUGCGUCAGCAGUGUGGUAAGAUCACAUGAGGAUCACCCAUGUAGAAGGGACGAGCUGAU | 14 | 214 |  | 
34 | ACAUGAGGAUCACCCAUGUAUUCAUAGGAUAUACAACAUGAGUUUCAUUCAUGUAAACAUGUAUUGUAGAAGGAUGUUACAUGU | 13.6 | 15 |  | 
35 | GUGUACGGAGGAUAUAUGUGGGCAGCAUACGCUGCAGCUUCACAUGAGGAUCACCCAUGUAGAAGGCUGUGCAC | 23.2 | 131 |  | 
36 | CCAUCGUGUGUGAGGAUAUGCUGGUCCUUGGAUCAGCAGAAGGCACAUGAGGAUCACCCAUGUGAAUACGAUGG | 16.3 | 29.5 |  | 
37 | GGCUACGUUUCGUAGCAGUGUCAUCGAGAAGGCCCUGACAUGAGGAUCACCCAUGUUGUUACAUGGGAGGAUAUCGAUGAUACC |  |  | 12.1 | 5.27
38 | AAGUGUGCCUAGGAUAUGUUCGGCCAAGGUCAUACAGAAGGAGGCACAUGAGGAUCACCCAUGUAGUGUCCAAC | 118 | 29.4 |  | 

Row | Sequence | apparent Kd [1] [nM] | apparent Kd [2] [nM] | apparent Kd [3] [nM] | apparent Kd [4] [nM]
39 | GGACGUCACAUUUACAUGAGGAUCACCCAUGUCAAAAGACAUGAGGAUAUGGAUGCGAAACGCAUCCAGAAGGCAUGGACGUCC |  |  | 286 | 27.8
40 | GCAUGUAAGUAGAAGGGCAGAUAUUUUGAUACUGCAGGAUAUGCAGAAUCAUAUCCACAUGAUAACAUGAGGAUCACCCAUGUA | 32.7 | 25.6 |  | 
41 | UUGGUGUACGUAGGAUAUGUAGGAUAUUCCUACAUGAGGAUCACCCAUGUAUGCAUGGAAGAAGGACAGAAGGACGUGCACCAU |  |  | 203 | 14
42 | CAGAGUAAAGGAUAUACAUGAGGAUCACCCAUGUUUAGACCGACGACACGUCCUAGUUGUAGAAGGUUAUUUUG | 82.2 | 68.7 |  | 
43 | CAUUAAUUCAUUAUAGUUAUUAUACAGGAUAUGUUACAUGAGGAUCACCCAUGUUAUCAUGGUAAACAGAAGGGUAUAUAAAGU | 33.5 | 57.5 |  | 
44 | GUGUGCAGAGGAUAUACAGAGGAAAAGAAAAGAGAAGGGAGACAUGAGGAUCACCCAUGUAGAAGGCUGAGUGU | 64.4 | 91.8 |  | 
45 | ACCUUACAUGAGGAUCACCCAUGUCAGGAUAUCUCGGACGGCUGAAAACCAACCGUCCAGAGAAGGGACGAGGA | 13.1 | 15.2 |  | 
46 | GGGCUCGUCGUAAACGACAUGAGGAUCACCCAUGUUGGGCACAGAAGGGCCUUCAUUCGGAUCAGGCAGGAUAUGUAUCUAACA | 5.09 | 5.32 |  | 
47 | AGAUUUAAUACAGGAUAUGUUAGUAUACAGUUGAUUGGUUAUUACAUUAUGACAGAAGGGUAGAACAUGAGGAUCACCCAUGUA |  |  | 241 | 115
48 | UUGGUAUUCGUAGGAUAUCCGUCGCCACCGUGUGGAGAAGGACGAACAUGAGGAUCACCCAUGUAUCAUGGUGUGGGCGUUGUC | 92.5 | 90.1 |  | 
49 | AUUUAAUUUAAUAAGAUCACAUGAGGAUCACCCAUGUAUAUAUAGGAUAUCAGCUCGAAUAGAGCUGAGAAGGAUAUAUACUAU | 326 | 323 |  | 
50 | AUAAUGUAAGGAUAUCAGUCGACUAGCUGCGGCUAGUCGACUGAGAAGGUACAUGAGGAUCACCCAUGUGUUCC | 133 | 868 |  | 
51 | GAUCGACCUGAGAAGGCACAUGAGGAUCACCCAUGUUGAACCAUACAUGCCACAAAGUGGCAAUGUGAGGAUAUCAGGUCGAUC | 6.54 | 12.1 |  | 
52 | CGCAAGUCAGGAUAUUCGACAGGUAAAUCAGUGGAUCAGUAGGAGAAGGGACAUGAGGAUCACCCAUGUAUGUA | 49.7 | 29.6 |  | 
53 | UCCACUGCUGAGAAGGGAUCCGUGUGGUUCGAAUCAGGAUAUCGAUACAGUGCAGCAUGAGGACAUGAGGAUCACCCAUGUAUC |  |  | 13.2 | 11.3
54 | CUGUUCCGUGUAGGAUAUGCAUAUUCUCAUUAUGCAGAAGGACAUGAGGAUCACCCAUGUAUGUUAUUAUCAUAUGUUACAUGU | 37.5 | 321 |  | 
55 | GGUACCUUCACAGGAUAUGCUAUCCUUUGGGUAGCAGAAGGGUGAUAACAUGAGGAUCACCCAUGUGGUACCGGGCGUGAGCCC |  |  | 1180 | 109
56 | AAAGCUUCCGCCACAUGAGGAUCACCCAUGUCGUAACCGGGACAGGAUAUCCUCGAUGUAUUUGCGGAGAAGGGUCGCAGGUUA |  |  | 77.1 | 147
